Data reported in ChEMBL document CHEMBL1155877, “Design, synthesis, and biological evaluation of 14-substituted aromathecins as topoisomerase I inhibitors” (2008).
The source made the active and inactive calls. No cut-off for these calls is given here.

Tests used:
[1] = target: T1, DNA topoisomerase 1 (Homo sapiens) (UniProt P11387); assay: Inhibition of human recombinant topoisomerase 1 assessed as DNA cleavage relative to 1 uM camptothecin
T1 sequence (whole entry): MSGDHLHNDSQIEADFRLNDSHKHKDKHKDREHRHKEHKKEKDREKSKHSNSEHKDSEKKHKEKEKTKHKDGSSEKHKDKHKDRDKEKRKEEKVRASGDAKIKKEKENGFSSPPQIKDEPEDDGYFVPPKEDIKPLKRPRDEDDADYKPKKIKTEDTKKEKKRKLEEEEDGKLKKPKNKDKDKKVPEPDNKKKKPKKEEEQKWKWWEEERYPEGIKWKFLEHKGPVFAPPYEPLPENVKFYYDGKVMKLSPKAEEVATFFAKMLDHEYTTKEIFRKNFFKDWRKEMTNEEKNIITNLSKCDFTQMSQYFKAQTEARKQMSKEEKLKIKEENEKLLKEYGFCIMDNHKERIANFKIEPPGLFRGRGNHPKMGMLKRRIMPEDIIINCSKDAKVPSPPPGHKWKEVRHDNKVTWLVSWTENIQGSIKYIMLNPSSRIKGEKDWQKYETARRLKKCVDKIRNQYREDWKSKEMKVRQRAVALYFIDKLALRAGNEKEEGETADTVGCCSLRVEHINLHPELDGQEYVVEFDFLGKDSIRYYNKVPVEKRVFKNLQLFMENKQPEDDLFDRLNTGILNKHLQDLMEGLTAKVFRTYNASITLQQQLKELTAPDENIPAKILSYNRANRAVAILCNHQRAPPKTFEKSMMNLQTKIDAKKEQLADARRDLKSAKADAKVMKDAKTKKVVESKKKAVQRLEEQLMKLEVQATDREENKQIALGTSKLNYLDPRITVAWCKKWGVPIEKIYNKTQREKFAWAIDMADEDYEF
Procedure, shortened: (§1)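 Baculovirus-expressed, purified human recombinant top1. Substrate is the 161 bp PvuII/HindIII fragment of pBluescript SK(-), 3'-end labeled at the HindIII site with [α-32P]-dGTP (about 50 000 dpm/reaction). Incubated with drug at 22 °C for 30 min. Products resolved on denaturing 16% polyacrylamide/7 M urea gels and imaged by phosphorimager. Tested at 0.1, 1, 10 and 100 µM.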

SN12C = assay: Antiproliferative activity against human SN12C cells; format: functional
Procedure, shortened: (§2)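 NCI ~60 human tumor cell line screen. After an initial one-dose test, selected compounds run at five concentrations spanning 10^-8 to 10^-4 M. GI50 reported for selected lines from each subpanel.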

MDA-MB-435 = assay: Antiproliferative activity against human MDA-MB-435 cells; format: functional; procedure, shortened: as §2
HOP-62 [2] = assay: Antiproliferative activity against human HOP62 cells; format: functional; procedure, shortened: as §2
OVCAR-3 = assay: Antiproliferative activity against human OVCAR-3 cells; format: functional; procedure, shortened: as §2
UACC-62 = assay: Antiproliferative activity against human UACC62 cells; format: functional; procedure, shortened: as §2
SF-539 = assay: Antiproliferative activity against human SF539 cells; format: functional; procedure, shortened: as §2
DU-145 = assay: Antiproliferative activity against human DU145 cells; format: functional; procedure, shortened: as §2
HOP-62 [3] = assay: Growth inhibition of human HOP62 cells at 10 uM; format: functional; details: pooled result: one value given for 8 cell lines, strains, targets or settings, read-out: GI
[4] = target: T1, DNA topoisomerase 1 (Homo sapiens); assay: Induction of human recombinant topoisomerase 1-mediated DNA cleavage at 100 uM; procedure, shortened: as §1
HCT-116 = assay: Antiproliferative activity against human HCT116 cells; format: functional; procedure, shortened: as §2

SMILES	inhibition [1] [%]	GI50 (MDA-MB-435) [µM]	GI50 (OVCAR-3) [µM]	GI50 (DU-145) [µM]	Activity [1]	Activity [4]	GI50 (HCT-116) [µM]	GI50 (SN12C) [µM]	GI50 (HOP-62 [2]) [µM]	GI50 (UACC-62) [µM]	GI50 (SF-539) [µM]	inhibition of growth at 10 µM (HOP-62 [3]) [%]
COc1cc2cc3n(c(=O)c2cc1OC)Cc1cc2ccccc2nc1-3 [DIMETHOXYAROMATHECIN]	20	> 100	> 100	> 100	–	–	–	> 100	> 100	> 100	> 100	–
O=c1c2ccccc2cc2n1Cc1c-2nc2ccccc2c1CNCCCN1CCOCC1	–	–	–	–	–	–	–	–	–	–	–	25.5
COc1cc2c3c(n(C)c(=O)c2cc1OC)-c1cc2c(cc1C3=O)OCO2	50	96	–	37	–	–	35	68	1.3	4.2	41	–
O=c1c2ccccc2cc2n1Cc1cc3ccccc3nc1-2 [ROSETTACIN]	50	–	–	> 100	–	–	–	> 100	–	–	–	–
O=c1c2ccccc2cc2n1Cc1c-2nc2ccccc2c1CNCCCn1ccnc1	50	7	4.4	3.2	–	–	3.2	3.5	4.7	6.4	3.8	–
O=c1c2ccccc2cc2n1Cc1c-2nc2ccccc2c1CCCn1ccnc1	75	4.2	5	3.3	–	–	1.6	4.5	2	1.5	0.74	–
O=c1c2cccc(CO)c2cc2n1Cc1cc3ccccc3nc1-2	20	–	–	–	–	–	–	–	–	–	–	–
COc1cc2c3c(n(CCCNCCO)c(=O)c2cc1OC)-c1cc2c(cc1C3=O)OCO2 [LMP-744]	–	0.79	0.5	> 0.01	Active	–	0.1	> 0.01	0.02	0.03	0.04	–
O=c1c2ccccc2cc2n1Cc1c-2nc2ccccc2c1CCCN1CCOCC1	50	> 100	10.6	20.3	–	–	3.9	5.9	5	1.4	3.5	–
O=c1c2ccccc2cc2n1Cc1c-2nc2ccccc2c1CN1CCOCC1	50	–	–	–	–	–	–	–	–	–	–	14
CC[C@@]1(O)C(=O)OCc2c1cc1n(c2=O)Cc2cc3ccccc3nc2-1 [CAMPTOTHECIN]	–	0.04	–	0.01	–	–	0.03	0.02	0.01	0.01	0.01	–

Now from value to compound, other results behind:

inhibition [1] [%]	GI50 (MDA-MB-435) [µM]	GI50 (OVCAR-3) [µM]	GI50 (DU-145) [µM]	Activity [1]	Activity [4]	GI50 (HCT-116) [µM]	SMILES	GI50 (SN12C) [µM]	GI50 (HOP-62 [2]) [µM]	GI50 (UACC-62) [µM]	GI50 (SF-539) [µM]	inhibition of growth at 10 µM (HOP-62 [3]) [%]
–	1.7	6.3	13.2	Active	Active	1.6	O=c1c2ccccc2cc2n1Cc1c-2nc2ccccc2c1CCCNCCO	4.1	1.2	1.8	12.9	–
20	> 100	> 100	> 100	–	–	43.4	O=c1c2ccccc2cc2n1Cc1c-2nc2ccccc2c1CCl	> 100	26.5	> 100	7.4	–
75	> 100	17	11.5	–	–	13.2	O=c1c2ccccc2cc2n1Cc1c-2nc2ccccc2c1Cn1ccnc1	21.5	10	3.4	4.7	–
20	–	–	–	–	–	–	NCCCc1c2c(nc3ccccc13)-c1cc3ccccc3c(=O)n1C2	–	–	–	–	–
75	> 100	6.3	2.8	–	–	3.6	O=c1c2ccccc2cc2n1Cc1c-2nc2ccccc2c1CNCCO	2.7	3.5	2.6	3.9	–
75	> 100	> 100	> 100	–	–	–	CN(C)Cc1c2c(nc3ccccc13)-c1cc3ccccc3c(=O)n1C2	> 100	> 100	> 100	> 100	–
50	9.4	2.9	2.8	–	–	1.5	NCc1c2c(nc3ccccc13)-c1cc3ccccc3c(=O)n1C2	2.9	9.8	11.7	4.9	–
75	2.1	–	4.9	–	–	1.9	CN1CCN(Cc2c3c(nc4ccccc24)-c2cc4ccccc4c(=O)n2C3)CC1	> 100	> 100	> 100	1.8	–
75	–	–	–	–	–	–	CN(C)CCCc1c2c(nc3ccccc13)-c1cc3ccccc3c(=O)n1C2	–	–	–	–	21.4
75	10.3	5.5	7	–	–	9	O=c1c2ccccc2cc2n1Cc1c-2nc2ccccc2c1CN1CC[C@H](O)C1	16.9	28.6	2.7	5.4	–
